According to publication PMC5656813 (Arthritis & Rheumatology (Hoboken, N.j.), 2017):

How the values were obtained:
[1] = test system: RA patients with an inadequate response to MTX; assay: Study 1; assay type: in vivo, human
In short: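 Randomized, double-blind, placebo-controlled trial at one site, 36 RA patients. Patients had MTX for ≥6 months and a stable 7.5–25 mg/week dose for ≥4 weeks, continued throughout. Oral capsules for 4 weeks: 200 mg once daily or 100 mg twice daily. ACR20/50/70 responses, DAS28-CRP and ACR core components (pain VAS, HAQ DI) scored as change from baseline. Intent-to-treat population.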

[2] = test system: RA patients with an inadequate response to MTX; assay: Study 2; assay type: in vivo, human; settings: for ACR20 responders at week 4 / ACR50 responders at week 4 / DAS28‐CRP, mean change from baseline at week 4 / EULAR cumulative score, good/moderate, at week 4 / HAQ DI score, mean change from baseline at week 4 / Patient's assessment of pain, mean change from baseline at week 4 / Patient's global assessment of disease activity, mean change from baseline at week 4 / Physician's global assessment of disease activity, mean change from baseline at week 4 / Remission rate (DAS28‐CRP <2.6) at week 4 / SJC66, mean change from baseline at week 4 / Serum CRP, mean change from baseline at week 4 / TJC68, mean change from baseline at week 4: study 2
In short: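 Randomized, double-blind, placebo-controlled dose-ranging trial: 91 RA patients, 19 sites in 4 countries, 1:1:1:1:1 allocation. Patients had MTX for ≥12 weeks and a stable 7.5–25 mg/week dose for ≥4 weeks, continued throughout. Oral capsules once daily at 30, 75, 150 or 300 mg for 4 weeks. Read-outs: ACR responses, DAS28-CRP and HAQ DI change from baseline at week 4. Intent-to-treat population.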

O=C(Nc1nc2cccc(-c3ccc(CN4CCS(=O)(=O)CC4)cc3)n2n1)C1CC1 [Filgotinib]
ACR20 responders at week 4 ([1]; 100 mg twice daily, study 1): 11 (91.7) no. (%)
ACR50 responders at week 4 ([1]; 100 mg twice daily, study 1): 4 (33.3) no. (%)
DAS28‐CRP, mean change from baseline at week 4 ([1]; 100 mg twice daily, study 1): −2.81
HAQ DI score, mean change from baseline at week 4 ([1]; 100 mg twice daily, study 1): −0.52
Patient's assessment of pain, mean change from baseline at week 4 ([1]; 100 mg twice daily, study 1): −29.8 0–10‐cm VAS
Patient's global assessment of disease activity, mean change from baseline at week 4 ([1]; 100 mg twice daily, study 1): −25.8 0–10‐cm VAS
Physician's global assessment of disease activity, mean change from baseline at week 4 ([1]; 100 mg twice daily, study 1): −35.0 0–10‐cm VAS
Remission rate (DAS28‐CRP <2.6) at week 4 ([1]; 100 mg twice daily, study 1): 3 (25.0) no. (%)
SJC66, mean change from baseline at week 4 ([1]; 100 mg twice daily, study 1): −15.4
Serum CRP, mean change from baseline at week 4 ([1]; 100 mg twice daily, study 1): -13.84 mg/L
TJC68, mean change from baseline at week 4 ([1]; 100 mg twice daily, study 1): −36.3
time to normalization of serum CRP level ([1]; 200 mg once daily and 100 mg twice daily, study 1): ≤ 1 week
ACR20 responders at week 4 ([1]; 200 mg once daily, study 1): 9 (75.0) no. (%)
ACR50 responders at week 4 ([1]; 200 mg once daily, study 1): 2 (16.7) no. (%)
DAS28‐CRP, mean change from baseline at week 4 ([1]; 200 mg once daily, study 1): −2.23
HAQ DI score, mean change from baseline at week 4 ([1]; 200 mg once daily, study 1): −0.57
Patient's assessment of pain, mean change from baseline at week 4 ([1]; 200 mg once daily, study 1): −24.3 0–10‐cm VAS
Patient's global assessment of disease activity, mean change from baseline at week 4 ([1]; 200 mg once daily, study 1): −23.8 0–10‐cm VAS
Physician's global assessment of disease activity, mean change from baseline at week 4 ([1]; 200 mg once daily, study 1): −26.7 0–10‐cm VAS
Remission rate (DAS28‐CRP <2.6) at week 4 ([1]; 200 mg once daily, study 1): 2 (16.7) no. (%)
SJC66, mean change from baseline at week 4 ([1]; 200 mg once daily, study 1): −12.8
Serum CRP, mean change from baseline at week 4 ([1]; 200 mg once daily, study 1): -35.05 mg/L
TJC68, mean change from baseline at week 4 ([1]; 200 mg once daily, study 1): −23.1
patients achieving an ACR20 response ([1]; study 1, all filgotinib‐treated patients, end of 4 weeks): > 83%
ACR20 responders at week 4 ([2]; 30 mg once daily): 6 (35.3) no. (%)
ACR50 responders at week 4 ([2]; 30 mg once daily): 2 (11.8) no. (%)
DAS28‐CRP, mean change from baseline at week 4 ([2]; 30 mg once daily): −1.08
EULAR cumulative score, good/moderate, at week 4 ([2]; 30 mg once daily): 58.8%
HAQ DI score, mean change from baseline at week 4 ([2]; 30 mg once daily): −0.15
Patient's assessment of pain, mean change from baseline at week 4 ([2]; 30 mg once daily): −7.41 0–10‐cm VAS
Patient's global assessment of disease activity, mean change from baseline at week 4 ([2]; 30 mg once daily): −11.88 0–10‐cm VAS
Physician's global assessment of disease activity, mean change from baseline at week 4 ([2]; 30 mg once daily): −9.76 0–10‐cm VAS
Remission rate (DAS28‐CRP <2.6) at week 4 ([2]; 30 mg once daily): 2 (11.8) no. (%)
SJC66, mean change from baseline at week 4 ([2]; 30 mg once daily): −6.24
Serum CRP, mean change from baseline at week 4 ([2]; 30 mg once daily): -13.28 mg/L
TJC68, mean change from baseline at week 4 ([2]; 30 mg once daily): −10.18
ACR20 responders at week 4 ([2]; 75 mg once daily): 12 (54.5) no. (%)
ACR50 responders at week 4 ([2]; 75 mg once daily): 6 (27.3) no. (%)
DAS28‐CRP, mean change from baseline at week 4 ([2]; 75 mg once daily): −1.72
EULAR cumulative score, good/moderate, at week 4 ([2]; 75 mg once daily): 68.2%
HAQ DI score, mean change from baseline at week 4 ([2]; 75 mg once daily): −0.47
Patient's assessment of pain, mean change from baseline at week 4 ([2]; 75 mg once daily): −21.27 0–10‐cm VAS
Patient's global assessment of disease activity, mean change from baseline at week 4 ([2]; 75 mg once daily): −21.00 0–10‐cm VAS
Physician's global assessment of disease activity, mean change from baseline at week 4 ([2]; 75 mg once daily): −27.09 0–10‐cm VAS
Remission rate (DAS28‐CRP <2.6) at week 4 ([2]; 75 mg once daily): 3 (13.6) no. (%)
SJC66, mean change from baseline at week 4 ([2]; 75 mg once daily): −8.42
Serum CRP, mean change from baseline at week 4 ([2]; 75 mg once daily): -15.09 mg/L
TJC68, mean change from baseline at week 4 ([2]; 75 mg once daily): −13.72
ACR20 responders at week 4 ([2]; 150 mg once daily): 6 (40.0) no. (%)
ACR50 responders at week 4 ([2]; 150 mg once daily): 0 no. (%)
DAS28‐CRP, mean change from baseline at week 4 ([2]; 150 mg once daily): −1.80
EULAR cumulative score, good/moderate, at week 4 ([2]; 150 mg once daily): 66.7%
HAQ DI score, mean change from baseline at week 4 ([2]; 150 mg once daily): −0.26
Patient's assessment of pain, mean change from baseline at week 4 ([2]; 150 mg once daily): −14.07 0–10‐cm VAS
Patient's global assessment of disease activity, mean change from baseline at week 4 ([2]; 150 mg once daily): −12.33 0–10‐cm VAS
Physician's global assessment of disease activity, mean change from baseline at week 4 ([2]; 150 mg once daily): −24.87 0–10‐cm VAS
Remission rate (DAS28‐CRP <2.6) at week 4 ([2]; 150 mg once daily): 0 no. (%)
SJC66, mean change from baseline at week 4 ([2]; 150 mg once daily): −10.52
Serum CRP, mean change from baseline at week 4 ([2]; 150 mg once daily): -20.50 mg/L
TJC68, mean change from baseline at week 4 ([2]; 150 mg once daily): −14.85
patients achieving remission (DAS28‐CRP <2.6) ([2]; 300 mg group, within 4 weeks): up to 25%
ACR20 responders at week 4 ([2]; 300 mg once daily): 13 (65.0) no. (%)
ACR50 responders at week 4 ([2]; 300 mg once daily): 9 (45.0) no. (%)
DAS28‐CRP, mean change from baseline at week 4 ([2]; 300 mg once daily): −2.25
EULAR cumulative score, good/moderate, at week 4 ([2]; 300 mg once daily): 80.0%
HAQ DI score, mean change from baseline at week 4 ([2]; 300 mg once daily): −0.68
Patient's assessment of pain, mean change from baseline at week 4 ([2]; 300 mg once daily): −29.85 0–10‐cm VAS
